Results gathered from unrelated publications.
Compare with care: the assays were run in different laboratories.

| SMILES | target | assay | test system | conditions | measurement | value |
| --- | --- | --- | --- | --- | --- | --- |
| O=c1ccc2ccc3occc3c2o1 | Aldehyde dehydrogenase, mitochondrial (ALDH2, Homo sapiens, UniProt P05091) | enzyme activity, inhibitor, absorbance | – | 10 µM | activity vs control | 95.2% |
| C=C=CCN | Primary amine oxidase, liver isozyme (Bos taurus, UniProt Q29437) | enzyme activity, inhibitor, fluorescence | – | – | kinact/KI | 9220 M⁻¹ s⁻¹ |
| c1ccc(C(NCCNC(c2ccccc2)c2ccccc2)c2ccccc2)cc1 | Collagenase 3 (MMP13, Homo sapiens, UniProt P45452) | enzyme activity, inhibitor | – | 10 µM | inhibition | -10% |
| C#Cc1n[nH]c2c(-c3cn(C(C)c4ccccn4)c(=O)[nH]c3=O)cc(F)cc12 (stereo not shown) | Insulin receptor (INSR, Homo sapiens, UniProt P06213) | enzyme activity, inhibitor | – | 1 µM | inhibition | 8.5% |
| CC1CCCN(c2ncc(Cl)c(Nc3ccc4c(c3)n(CCC(C)(C)O)c(=O)n4C)n2)C1 (stereo not shown) | B-cell lymphoma 6 protein (BCL6, Homo sapiens, UniProt P41182) | protein level, degrader | SU-DHL-4 | – | Dmax | 85% |
| Nc1ncc(-c2nc(N3CCOCC3)nc(N3CCOCC3)n2)c(C(F)F)n1 | Calcium/calmodulin-dependent protein kinase type II subunit gamma (CAMK2G, Homo sapiens, UniProt Q13555) | binding, competition with immobilised ligand | – | 10 µM | remaining binding | 73% |
| Cc1nn(C)cc1-c1nc2c(N3CCN(Cc4ccc(Cl)cc4)CC3)c(Cl)cnc2[nH]1 | Receptor tyrosine-protein kinase erbB-3 (ERBB3, Homo sapiens, UniProt P21860) | binding, competition with immobilised ligand | – | 1 µM | remaining binding | 95% |
| CCN(CC)CCCC[C@H](NC(=O)[C@H](CC(C)C)NC(=O)[C@H](C)NC(=O)[C@H](Cc1ccccc1)NC(=O)c1ccc(C(C)(C)C)cc1)C(=O)N[C@@H](CO)C(=O)OC | Protein polybromo-1, bromodomain (PBRM1, Homo sapiens, UniProt Q86U86) | thermal stability, DSF | – | 25 µM | ΔTm | -0.15 °C |
| COc1ncccc1-c1cnn2ccc(N3CCN(C(=O)OC(C)C)CC3)nc12 | Serine/threonine-protein kinase SBK1 (SBK1, Homo sapiens, UniProt Q52WX2) | binding, competition with immobilised ligand | – | 1 µM | remaining binding | 84% |
| CCCCCCCCCCCCCC(=O)O[C@@H]1[C@@H](C)[C@@]2(O)[C@@H](C=C(CO)C[C@]3(O)C(=O)C(C)=C[C@@H]23)[C@@H]2C(C)(C)[C@]12OC(C)=O | Adenosine receptor A2b (Adora2b, Rattus norvegicus, UniProt P29276) | cAMP, agonist | H9c2 | – | Emax | 19.6% |
